# Results collected from several papers.
# Each line is one published result; the experiments were not run side by side.
# CA9: Carbonic anhydrase 9 (CA9, Homo sapiens, UniProt Q16790)
# PKN1: Serine/threonine-protein kinase N1 (PKN1, Homo sapiens, UniProt Q16512)
# PRSS1: Serine protease 1 (PRSS1, Bos taurus, UniProt P00760)
# PADI4: Protein-arginine deiminase type-4 (PADI4, Homo sapiens, UniProt Q9UM07)
# SIRT5: NAD-dependent protein deacylase sirtuin-5, mitochondrial (SIRT5, Homo sapiens, UniProt Q9NXA8)
# PDE4C: 3',5'-cyclic-AMP phosphodiesterase 4C (PDE4C, Homo sapiens, UniProt Q08493)
# MMP9: Matrix metalloproteinase-9 (MMP9, Homo sapiens, UniProt P14780)
SMILES,target,test,setting,IC50
NS(=O)(=O)c1cc(C(=O)N2CCCCC2C(=O)Nc2cc(Cl)ccc2Cl)ccc1F (stereo not drawn),CA9,"enzyme activity, inhibitor",,30.2 nM
Clc1ccc(C2(c3ccc(-c4cn[nH]c4)cc3)CCNCC2)cc1,PKN1,"enzyme activity, inhibitor",,49 nM
Cc1nc2ccc(Br)cc2c(=O)n1/N=C/c1ccc(C(=O)O)cc1,PRSS1,"enzyme activity, inhibitor",,213000 nM
Cn1ncc(Cl)c1-c1cc(C(=O)N[C@H](CN)Cc2ccc(F)c(F)c2)oc1Cl,PKN1,"enzyme activity, inhibitor",,19 nM
NS(=O)(=O)c1ccc(CCNC(=O)Nc2ccc(NC(=O)c3ccc(Cl)cc3)cc2)cc1,CA9,"enzyme activity, inhibitor",,96 nM
CCCC[C@H](NC(=O)[C@H](C)c1c(C)[nH]c2ccc(O)cc12)c1ncc(-c2cc3ccccc3nc2OC)[nH]1,"Histone deacetylase 9 (HDAC9, Homo sapiens, UniProt Q9UKV0)","enzyme activity, inhibitor",,> 45000 nM
CCNC(=O)[C@H](CCCNC(=N)CF)NC(=O)c1ccccc1,PADI4,"enzyme activity, inhibitor",,24300 nM
O=C(NO)c1ccc(CN(c2cnccn2)c2cnccn2)cc1,SIRT5,"enzyme activity, inhibitor",,> 10000 nM
NS(=O)(=O)c1ccc(NC(=O)COC(=O)C(=Cc2cccs2)c2cccs2)cc1,CA9,"enzyme activity, inhibitor",,322 nM
COc1cc(/C=N/n2c(C)nc3ccc(Br)cc3c2=O)ccc1OCc1ccc(Cl)cc1,PRSS1,"enzyme activity, inhibitor",,47800 nM
COc1ccc(C2=NN(C3CCCCCC3)C(=O)[C@@H]3CC=CC[C@H]23)cc1-c1ccc(C(=O)NCC(N)=O)cc1 (relative stereo),PDE4C,"enzyme activity, inhibitor",,1000 nM
CN/C(=N/CCSCc1nc[nH]c1C)NC#N,"Solute carrier family 22 member 7 (SLC22A7, Homo sapiens, UniProt Q9Y694)","transporter uptake, inhibitor",,22000 nM
COc1cc2c(c(OC)c1OC)-c1c(cc3c(c1OC)OCO3)C[C@H](C)[C@](C)(O)[C@H]2OC(=O)c1ccccc1,"Cytochrome P450 3A5 (CYP3A5, Homo sapiens, UniProt P20815)","enzyme activity, inhibitor","15 min, pH 7.4",370 nM
COc1ccc(-c2nsc(NC(=O)[C@@H]3C[C@H]3C)c2C)cc1,"Metabotropic glutamate receptor 4 (GRM4, Homo sapiens, UniProt Q14833)","calcium signal, antagonist",,> 12500 nM
N#CCNC(=O)c1ccc(-c2ccnc(Nc3ccc(N4CCOCC4)cc3)n2)cc1,PKN1,"enzyme activity, inhibitor",,278 nM
O=c1c(O)c(-c2ccc(O)c(O)c2)oc2cc(O)cc(O)c12,"Sulfotransferase 1A1 (SULT1A1, Homo sapiens, UniProt P50225, R213H)","enzyme activity, inhibitor",,232 nM
O=C(O)c1ccc(-c2c[nH]c3ncc(-c4ccccc4)cc23)cc1C1CCCC1,PKN1,"enzyme activity, inhibitor",,220 nM
CCn1c(-c2nc3ccc(C(=O)N4CCCC(N)C4)cc3n2C)cc2ccccc21 (stereo not drawn),PADI4,"ligand displacement, FP",,> 100000 nM
CC(OC(=O)C1CCCN(C(=O)c2ccc(Cl)cc2)C1)C(=O)Nc1ccc(S(N)(=O)=O)cc1 (stereo not drawn),CA9,"enzyme activity, inhibitor",,42.7 nM
CNC(=O)c1cc2c(Oc3ccc(NC(=O)C4(C(=O)Nc5ccc(F)cc5)CC4)cc3)ccnc2cc1OC,"Tyrosine-protein kinase HCK (HCK, Homo sapiens, UniProt P08631)","enzyme activity, inhibitor, radiometric",,24 nM
COCCOc1ccc2c(c1)ncn2-c1ccc2cccc(N3CCC(N)CC3)c2n1,PKN1,"enzyme activity, inhibitor",,36 nM
CN1CCN(c2ccc(Nc3ncc4cc(C#N)c(=O)n(C5CCCC5)c4n3)cc2)CC1,PKN1,"enzyme activity, inhibitor",,7050 nM
CCS(=O)(=O)c1cccc(-c2cc(C(=O)NC3CCN(C)CC3)c(C)c3[nH]c4ncc(C)cc4c23)c1,PKN1,"enzyme activity, inhibitor",,86 nM
COc1ccc2cc(/C=N/n3c(C)nc4ccc(Br)cc4c3=O)ccc2c1,PRSS1,"enzyme activity, inhibitor",,40700 nM
COc1ccc(S(=O)(=O)N2Cc3cc(O)c(O)cc3CC2C(=O)NO)cc1 (stereo not drawn),MMP9,"enzyme activity, inhibitor",,> 1000 nM
CC[C@@H](C(=O)Nc1ccc(C(N)=O)c(F)c1)n1cc(OC)c(-c2cc(Cl)ccc2-n2cc(C(F)(F)F)nn2)cc1=O,"Urokinase-type plasminogen activator (PLAU, Homo sapiens, UniProt P00749)","enzyme activity, inhibitor",,> 10000 nM
COc1cc(/C=N/n2c(C)nc3ccc(C)cc3c2=O)cc([N+](=O)[O-])c1O,PRSS1,"enzyme activity, inhibitor",,55700 nM
COc1ccc([C@@H]2CN(C(=O)[C@@H](O)CO)C[C@@]2(C)[C@@H](C)O)cc1OC1CN(c2ccc(C)cn2)C1,PDE4C,"enzyme activity, inhibitor",,2.4 nM
COc1cc(/C=N/n2c(C)nc3ccc(Br)cc3c2=O)ccc1O,PRSS1,"enzyme activity, inhibitor",,46400 nM
NS(=O)(=O)c1cc(NC(=O)CCc2nnc(-c3ccc(Cl)cc3)o2)ccc1O,CA9,"enzyme activity, inhibitor",,30.2 nM
CN(C)c1ccc(/C=C2/SC(Nc3ccc(S(N)(=O)=O)cc3)=NC2=O)cc1,CA9,"enzyme activity, inhibitor",,76.1 nM
CC(C)C[C@H](CC(=O)NO)C(=O)N[C@@H](Cc1ccccc1)C(=O)NCCN1CCOCC1,MMP9,"enzyme activity, inhibitor, fluorescence",,3 nM
CCOCc1nc(O)c(-c2nnc(Cc3ccc(Cl)cn3)o2)c(O)c1-c1c(OC)cccc1OC,"Histamine H1 receptor (HRH1, Homo sapiens, UniProt P35367)","ligand displacement, radioligand",,> 30000 nM
CNC(=O)c1ccc(NC(=O)CN(Cc2ccc(Cl)cc2)C(=O)c2ccc(S(N)(=O)=O)c(C)c2)c(F)c1,CA9,"enzyme activity, inhibitor",,28.8 nM
CN1CCC(Nc2nc(Nc3ccc(Oc4ccccc4)cc3)c3c(=O)[nH]cc(Br)c3n2)CC1,PKN1,"enzyme activity, inhibitor",,101 nM
CC(C)C(=O)Nc1ccc(C(=O)N2CCC(C(=O)Nc3ccc(S(N)(=O)=O)cc3)CC2)cc1,CA9,"enzyme activity, inhibitor",,37.2 nM
Cc1cc(Nc2cc(CN3CCOCC3)c3nc(C)c(Cc4ccc(Cl)cc4F)n3n2)n[nH]1,PKN1,"enzyme activity, inhibitor",,4070 nM
Cc1ccc(C(=O)NCCC(=O)NCc2cc(S(N)(=O)=O)ccc2F)c(O)c1,CA9,"enzyme activity, inhibitor",,1660 nM
N#C/C(=C\c1ccc(-c2cc(Cl)ccc2Cl)o1)C(=O)Nc1cccc2ncccc12,SIRT5,"enzyme activity, inhibitor, HPLC",,> 100000 nM
